# Assay results from different studies.
# Each line is one published result; the experiments were not run side by side.
# Medium: plasma
SMILES,test system,conditions,Cmax
CC(C)(Sc1ccncc1-c1ccc(C#N)c2ccccc12)C(=O)O,male human,"oral, 5 mg, single dose, fed, healthy volunteers",45.7 ng/mL
CC(C)(O)c1ccccc1-c1ccc2[nH]c(/C=C/c3ccc(C(F)(F)F)cc3)nc2c1,male human,"oral, 120 mg, single dose, fasted, healthy volunteers",261 ng/mL
CO[C@@H]1[C@H](OC(=O)N2CC(CCN3CCOCC3)C2)CC[C@]2(CO2)[C@H]1[C@@]1(C)O[C@@H]1CC=C(C)C,human,"subcutaneous, 1.2 mg, single dose, healthy volunteers",7.04 ng/mL
N#CN1C[C@H](n2nc(-c3ccc(Oc4ccc(Cl)cn4)cc3)c(C(N)=O)c2N)CCC12CC2,human,"oral, 600 mg, single dose, fed",1060 ng/mL
C[C@@]1(c2cc(NC(=O)c3ccc(C#N)cn3)ccc2F)C=CSC(N)=N1,human,"oral, 30 mg, single dose",148 ng/mL
CC(C)n1cc(C#N)c2cc(-n3cc(C(=O)O)cn3)ccc21,human,"oral, 25 mg, single dose, fasted, healthy volunteers",978 ng/mL
Br.Cc1ccc(Sc2ccccc2N2CCNCC2)c(C)c1,human,"oral, 20 mg, multiple doses, steady state, healthy volunteers",33 ng/mL
COc1cc(C(=O)NC2CCN(C)CC2)c(F)cc1Nc1ncc(C(F)(F)F)c(Oc2cccc3c2C(=O)N(C)C3)n1,human,"oral, 200 mg, multiple doses, once daily, steady state, patients",2580 nM
CCn1c(=O)c(-c2cc(NC(=O)Nc3ccccc3)c(F)cc2Br)cc2cnc(NC)cc21,human,"oral, 100 mg, single dose, patients",500 ng/mL
Oc1cc(O)c2c(c1)O[C@@H](c1ccc(O)c(O)c1)[C@@H](O)C2,human,"oral, 100 mg, single dose",3.6 ng/mL
CCCCC[C@H](O)CC[C@@H]1[C@H]2Cc3cccc(OCC(=O)O)c3C[C@H]2C[C@H]1O,human,"inhaled, 36 µg, single dose, healthy volunteers",0.87 ng/mL
Cn1c(=O)oc2ccc(-c3ccc(C[C@@H](C#N)NC(=O)[C@@H]4CNCCCO4)cc3)cc21,male human,"oral, 50 mg, single dose, healthy volunteers",1040 nM
CO[C@H]1CC[C@H](N2C(=O)CNc3ncc(-c4ccc(C(C)(C)O)nc4)nc32)CC1,human,"oral, 60 mg, multiple doses, patients",480 ng/mL
Cn1cc(-c2ccc(S(=O)(=O)[C@@H]3C[C@@H](C(=O)NC4(C#N)CC4)N(C(=O)C4(C(F)(F)F)CC4)C3)c(C(F)(F)F)c2)cn1,human,"oral, 100 mg, single dose, fasted, healthy volunteers",516 ng/mL
Nc1cc(C(F)(F)F)c(-c2cc(N3CCOCC3)nc(N3CCOCC3)n2)cn1,human,"oral, 50 mg/day, patients",595 ng/mL
O=C(/C=C/c1cccc(S(=O)(=O)Nc2ccccc2)c1)NO,human,"intravenous, 1900 mg/m², patients",106000 ng/mL
CCCOc1ccc([C@H]2CNC(=O)N2c2ccc3[nH]cnc3c2)cc1,human,"oral, 200 mg, single dose, fed, healthy volunteers",565 ng/mL
CCOc1cc([C@@H](CS(C)(=O)=O)N2C(=O)c3cccc(NC(C)=O)c3C2=O)ccc1OC,human,"oral, 30 mg, single dose, healthy volunteers",278 ng/mL
Cc1ccc(C(=O)N(CCCN)[C@@H](c2oc3cc(Cl)ccc3c(=O)c2Cc2ccccc2)C(C)C)cc1,human,"intravenous, 5 mg/m², single dose, patients, infusion",607 ng/mL
CCc1nc2c(C)cc(N3CCN(CC(=O)N4CC(O)C4)CC3)cn2c1N(C)c1nc(-c2ccc(F)cc2)c(C#N)s1,human,"oral, 1500 mg, single dose, fed, healthy volunteers",19000 ng/mL
